Reference: ChEMBL document CHEMBL1124756, “The discovery of potent nonpeptide angiotensin II receptor antagonists: a new class of potent antihypertensives” (J Med Chem, 1990)

Experiments:
[1] = Dissociation constant (pKa); type: physicochemical
[2] = target: T1, Angiotensin II receptor (Rattus norvegicus, UniProt P29089+P25095+P35351); assay: Inhibitory concentration that gave 50 percent displacement of specific binding of [3H]AII (2 nM) to Angiotensin II receptor; type: protein assay
T1 sequence (P29089 whole entry): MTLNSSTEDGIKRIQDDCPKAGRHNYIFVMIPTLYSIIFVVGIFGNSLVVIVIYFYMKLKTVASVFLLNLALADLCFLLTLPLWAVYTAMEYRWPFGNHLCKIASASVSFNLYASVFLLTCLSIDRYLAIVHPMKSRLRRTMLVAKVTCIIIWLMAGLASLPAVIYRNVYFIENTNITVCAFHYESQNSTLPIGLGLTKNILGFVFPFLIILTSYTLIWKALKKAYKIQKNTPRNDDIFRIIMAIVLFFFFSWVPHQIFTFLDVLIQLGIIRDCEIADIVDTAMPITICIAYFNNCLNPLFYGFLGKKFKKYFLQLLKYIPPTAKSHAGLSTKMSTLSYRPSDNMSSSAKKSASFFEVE
T1 sequence (P25095 whole entry): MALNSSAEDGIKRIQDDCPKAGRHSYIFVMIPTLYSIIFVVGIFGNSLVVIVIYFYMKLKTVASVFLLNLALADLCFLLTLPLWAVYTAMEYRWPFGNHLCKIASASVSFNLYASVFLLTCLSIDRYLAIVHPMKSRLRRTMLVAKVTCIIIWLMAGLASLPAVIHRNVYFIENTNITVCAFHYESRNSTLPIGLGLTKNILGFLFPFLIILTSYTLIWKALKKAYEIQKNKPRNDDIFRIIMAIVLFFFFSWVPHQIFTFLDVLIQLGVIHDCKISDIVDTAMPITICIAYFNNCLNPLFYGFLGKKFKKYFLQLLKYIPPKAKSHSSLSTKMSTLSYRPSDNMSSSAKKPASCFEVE
T1 sequence (P35351 whole entry): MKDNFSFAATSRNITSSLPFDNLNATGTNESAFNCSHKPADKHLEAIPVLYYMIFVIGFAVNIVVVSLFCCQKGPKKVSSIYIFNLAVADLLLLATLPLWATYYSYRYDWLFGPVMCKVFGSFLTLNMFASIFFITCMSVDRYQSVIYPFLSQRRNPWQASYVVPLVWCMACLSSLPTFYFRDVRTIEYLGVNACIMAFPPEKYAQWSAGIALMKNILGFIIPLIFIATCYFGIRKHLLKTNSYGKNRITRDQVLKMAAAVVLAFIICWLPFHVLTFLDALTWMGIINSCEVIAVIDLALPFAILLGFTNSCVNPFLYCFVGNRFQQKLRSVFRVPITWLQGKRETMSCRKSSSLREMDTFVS
Outline: (§1)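 Rat adrenal cortical microsomes from male Sprague–Dawley rats, resuspended in 50 mM Tris pH 7.2, 5 mM MgCl2, 0.25% BSA. Membranes (0.02–0.03 mg protein) incubated with [3H]AII 2 nM plus varying inhibitor concentrations, 60 min at 25 °C with shaking. Glass-fiber filtration, scintillation counting, duplicates. Nonspecific binding defined with 1 μM unlabeled AII. IC50 taken from linear portion of displacement curve.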

[3] = target: T1, Angiotensin II receptor; assay: Inhibitory concentration that gave 50 percent displacement of specific binding of [3H]AII (2 nM) to Angiotensin ll receptor; type: protein assay; outline: as §1

| SMILES | pKa [1] | IC50 [2] [µM] | IC50 [3] [µM] |
| --- | --- | --- | --- |
| CCCCc1nc(Cl)c(Cc2nnn[nH]2)n1Cc1ccc(-c2nnn[nH]2)cc1 | 4 | 1.2 |  |
| CCCCc1nc(Cl)c(CO)n1Cc1ccc(OC)cc1 |  | 100 |  |
| CCCCc1nc(Cl)c(COC)n1Cc1ccc(C(=O)N[C@H](Cc2ccccc2)C(=O)O)cc1 |  | 6.1 |  |
| CCCc1nccn1Cc1ccc(NC(=O)c2ccccc2C(=O)O)cc1 |  |  | 3.7 |
| O=C(O)c1ccccc1C(=O)Nc1ccc(Cn2cncc2CO)cc1 |  |  | > 100 |
| CC(C)c1nccn1Cc1ccc(NC(=O)c2ccccc2C(=O)O)cc1 |  |  | 12 |
| CCCCc1nccn1Cc1ccc(NC(=O)c2ccccc2C(=O)O)cc1 |  |  | 0.62 |
| O=C(O)c1ccccc1C(=O)Nc1ccc(Cn2ccnc2)cc1 |  |  | 100 |
| CCCCc1nc(Cl)c(COC)n1Cc1ccc(C(=O)N2CCC[C@@H]2C(=O)O)cc1 |  | 120 |  |
| CCCCc1nc(CO)c(Cl)n1Cc1ccc(C(=O)O)cc1 |  | 100 |  |
| Cc1nccn1Cc1ccc(NC(=O)c2ccccc2C(=O)O)cc1 |  |  | 100 |
| CCCCc1nc(Cl)c(CO)n1Cc1ccc(/C=N/O)cc1 |  | > 100 |  |
| CCCCCc1nccn1Cc1ccc(NC(=O)c2ccccc2C(=O)O)cc1 |  |  | 0.24 |
| CCCCc1nc(Cl)c(CO)n1Cc1ccc(C=O)cc1 |  | 28 |  |
| CCCCc1nc(Cl)c(Cc2nnn[nH]2)n1Cc1cccc(-c2nnn[nH]2)c1 |  | 3.8 |  |
| O=C(O)c1ccccc1C(=O)Nc1ccc(Cn2ccnc2CCc2ccccc2)cc1 |  |  | 9.4 |
| COc1ccc(Cc2nccn2Cc2ccc(NC(=O)c3ccccc3C(=O)O)cc2)cc1 |  |  | 2.5 |
| O=C(O)c1ccccc1C(=O)Nc1ccc(Cn2c(CCCc3ccccc3)nc(Cl)c2CO)cc1 |  | 80 |  |
| CCCCc1nc(Cl)c(COC)n1Cc1ccc(C(=O)Nc2ccccc2-c2nn[nH]n2)cc1 |  | 0.57 |  |
| C1CCC(NC2CCCCC2)CC1.CCCCc1nc(Cl)c(CC(=O)OC)n1Cc1ccc(NC(=O)c2c(Cl)ccc(Cl)c2C(=O)O)cc1 |  | 0.018 |  |
| CCCCCCCc1nccn1Cc1ccc(NC(=O)c2ccccc2C(=O)O)cc1 |  | 1.1 |  |
| CCCCc1nc(Cl)c(CC(=O)O)n1Cc1cccc(C(=O)O)c1 |  | 100 |  |
| CCCCc1nc(Cl)c(CC(=O)O)n1Cc1ccccc1C(=O)O |  | 38 |  |
| CCCCc1nc(CC(=O)O)c(Cl)n1Cc1ccc(C(=O)O)cc1 |  | 19 |  |
| CCc1nccn1Cc1ccc(NC(=O)c2ccccc2C(=O)O)cc1 |  |  | 8.5 |
| CCCCc1nc(Cl)c(COC)n1Cc1ccc(C(=O)N[C@@H](Cc2ccccc2)C(=O)O)cc1 |  | 22 |  |
| CCCCc1nc(Cl)c(COC)n1Cc1ccc(C(=O)N2CCC[C@H]2C(=O)O)cc1 |  | 6.4 |  |
| O=C(O)c1ccccc1C(=O)Nc1ccc(Cn2ccnc2CC2CCCCC2)cc1 |  |  | 2.8 |
| CCCCCCc1nccn1Cc1ccc(NC(=O)c2ccccc2C(=O)O)cc1 |  |  | 0.35 |

Further lines, results first:

| pKa [1] | IC50 [2] [µM] | IC50 [3] [µM] | SMILES |
| --- | --- | --- | --- |
| 4.5 | 5.9 |  | CCCCc1nc(Cl)c(CC(=O)OC)n1Cc1ccc(NC(=O)c2cc(Cl)ccc2NS(=O)(=O)C(F)(F)F)cc1 |
| 4.5 | 3.4 |  | CCCCc1nc(Cl)c(CC(=O)OC)n1Cc1ccc(NC(=O)c2cc(I)ccc2NS(=O)(=O)C(F)(F)F)cc1 |
|  | 8 |  | CCCCc1nc(Cl)c(COC)n1Cc1ccc(C(=O)Nc2ccccc2C(=O)O)cc1 |
|  | 5.7 |  | CCCCc1nc(Cl)c(COC)n1Cc1ccc(N(C)C(=O)c2c(Cl)ccc(Cl)c2C(=O)O)cc1 |
| 7.6 | 4.5 |  | CCCCc1nc(Cl)c(CC(=O)OC)n1Cc1ccc(NC(=O)C2CCCCC2NS(=O)(=O)C(F)(F)F)cc1 (stereo in doubt; 51) |
|  | 0.19 |  | CCCCc1nc(Cl)c(CC(=O)OC)n1Cc1ccc(NC(=O)c2ccccc2-c2ccccc2C(=O)O)cc1 |
|  | 0.4 |  | CCCCc1nc(Cl)c(CC(=O)OC)n1Cc1ccc(NC(=O)c2cccc([N+](=O)[O-])c2C(=O)O)cc1 |
| 8.9 | 2.3 |  | CCCCc1nc(Cl)c(CC(=O)OC)n1Cc1ccc(NC(=O)c2ccccc2NS(C)(=O)=O)cc1 |
|  | 3.1 |  | CCCCc1nc(Cl)c(CC(=O)OC)n1Cc1ccc(N2C(=O)c3ccccc3C2=O)cc1 |
|  | > 100 |  | CCCCc1nc(Cl)c(CC(=O)OC)n1Cc1ccccc1NC(=O)c1ccccc1NS(=O)(=O)C(F)(F)F |
|  | 1.3 |  | CCCCc1nc(Cl)c(CC(=O)OC)n1Cc1ccc(NC(=O)c2cccc(NS(=O)(=O)C(F)(F)F)c2)cc1 |
| 9.5 | 27 |  | CCCCc1nc(Cl)c(CC(=O)OC)n1Cc1ccc(NC(=O)C(F)(F)F)cc1 |
|  | 2.8 |  | CCCCc1nc(Cl)c(COC)n1Cc1ccc(NC(=O)CC(C(=O)O)c2ccccc2)cc1 (configuration not stated) |
| 4.5 | 2.7 |  | CCCCc1nc(Cl)c(CC(=O)OC)n1Cc1ccc(N(Cc2ccccc2)C(=O)c2ccccc2NS(=O)(=O)C(F)(F)F)cc1 |
|  | 100 |  | CCCCc1nc(Cl)c(CC(=O)OC)n1Cc1ccc(N)cc1 |
|  | 0.38 |  | CCCCc1nc(Cl)c(CC(=O)OC)n1Cc1ccc(NC(=O)c2cc(C)ccc2C(=O)O)cc1 |
| 4.5 | 0.5 |  | CCCCc1nc(Cl)c(CC(=O)OC)n1Cc1ccc(NC(=O)c2ccccc2NS(=O)(=O)C(F)(F)F)cc1 |
|  | 100 |  | CCCCc1nc(Cl)c(CC(=O)OC)n1Cc1ccccc1NC(=O)c1ccccc1C(=O)O |
|  | 11 |  | CCCCc1nc(Cl)c(CC(=O)OC)n1Cc1ccc(NC(=O)/C=C\C(=O)O)cc1 |
|  | 0.08 |  | CCCCc1nc(Cl)c(CC(=O)OC)n1Cc1ccc(NC(=O)c2c(OC)cccc2C(=O)O)cc1 |

| pKa [1] | IC50 [2] [µM] | IC50 [3] [µM] | SMILES |
| --- | --- | --- | --- |
| 4.3 | > 30 |  | CCCCc1nc(Cl)c(CC(=O)OC)n1Cc1ccc(NC(=O)c2cc([N+](=O)[O-])cc([N+](=O)[O-])c2O)cc1 |
| 7.6 | 3.9 |  | CCCCc1nc(Cl)c(CC(=O)OC)n1Cc1ccc(NC(=O)C2CCCCC2NS(=O)(=O)C(F)(F)F)cc1 (stereo in doubt; 50) |
| 4.5 | 0.19 |  | CCCCc1nc(Cl)c(CC(=O)OC)n1Cc1ccc(NC(=O)c2cccc(C)c2NS(=O)(=O)C(F)(F)F)cc1 |
| 4.5 | 0.81 |  | CCCCc1nc(Cl)c(CC(=O)OC)n1Cc1ccc(NC(=O)c2cc(C)ccc2NS(=O)(=O)C(F)(F)F)cc1 |
|  | > 10 |  | CCCCc1nc(Cl)c(CC(=O)OC)n1Cc1ccc(N2C(=O)C(c3ccccc3)=C(c3ccccc3)C2=O)cc1 |
|  | 100 |  | CCCCc1nc(Cl)c(CC(=O)OC)n1Cc1ccc([N+](=O)[O-])cc1 |
|  | 40 |  | CCCCc1nc(Cl)c(CC(=O)OC)n1Cc1ccc(NCc2ccccc2)cc1 |
|  | 13 |  | CCCCc1nc(Cl)c(CC(=O)O)n1Cc1ccc(CC(=O)O)cc1 |
|  | 84 |  | CCCCc1nc(Cl)c(CC(=O)OC)n1Cc1ccc(NC(=O)c2ccc(NS(=O)(=O)C(F)(F)F)cc2)cc1 |
|  | 0.42 |  | CCCCc1nc(CC(=O)OC)c(Cl)n1Cc1ccc(NC(=O)c2ccccc2C(=O)O)cc1 |
|  | 5.8 |  | CCCCc1nc(Cl)c(CC(=O)OC)n1Cc1ccc(NC(=O)c2cc3ccccc3cc2C(=O)O)cc1 |
| 4.5 | 40 |  | CCCCc1nc(Cl)c(CC(=O)OC)n1Cc1ccc(NC(=O)c2cc(Br)ccc2NS(=O)(=O)C(F)(F)F)cc1 |
|  | 0.5 |  | CCCCc1nc(Cl)c(COC)n1Cc1ccc(C(=O)Nc2cccc(C)c2C(=O)O)cc1 |
|  | 5.3 |  | CCCCc1nc(Cl)c(COC(C)=O)n1Cc1ccc(C(=O)O)cc1 |
|  | 0.032 |  | CCCCc1nc(Cl)c(CC(=O)OC)n1Cc1ccc(NC(=O)c2c(C)cccc2C(=O)O)cc1 |
|  | 7.5 |  | CCCCc1nc(Cl)c(COC)n1Cc1ccc(NC(=O)C(CC(=O)O)c2ccccc2)cc1 (configuration not stated) |
| 4.5 | 2.1 |  | CCCCc1nc(Cl)c(CC(=O)OC)n1Cc1ccc(NS(=O)(=O)C(F)(F)F)cc1 |
|  | 15 |  | CCCCc1nc(Cl)c(CC(=O)O)n1Cc1ccccc1[N+](=O)[O-] |
|  | 6.9 |  | CCCCc1nc(Cl)c(CC(=O)OC)n1Cc1ccc(NC(=O)c2ccc([N+](=O)[O-])cc2C(=O)O)cc1 |
